What all share (format): functional
For test [1], the system named is Staphylococcus aureus. The test can be described thus: Antimicrobial activity against Staphylococcus aureus ATCC 25923 after 24 hrs by microdilution assay. Conditions: ATCC 25923, 24 h. The essentials: (§1)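 Broth microdilution in Müller-Hinton broth, run only for compounds giving zones >12 mm. Stock at 1000 µg/mL in DMF, then twofold dilutions of 500 down to 3.125 µg/mL. Wells inoculated with 10^6 CFU/mL.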

In test [2] the test system is Pseudomonas fluorescens. The test can be described thus: Antimicrobial activity against Pseudomonas fluorescens S 97 after 24 hrs by microdilution assay. Conditions: S 97, 24 h. The essentials:
as §1
In general terms: Dilution methods test growth across graded concentrations, often in twofold steps.

Test [3] relates to Pseudomonas fluorescens. The test can be described thus: Antimicrobial activity against Pseudomonas fluorescens S 97 after 24 hrs by agar diffusion assay. A digest of the protocol:
(§2)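 Filter-paper disks (5 mm) loaded with test solution at 1 mg/mL in DMF, placed on agar seeded with the bacterium, in triplicate. DMF alone served as control. Plates incubated at 37 °C for 24 h. Read-out is the mean diameter of the inhibition zone in mm.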
In general terms: Agar diffusion results depend on both activity and mobility in agar.

Test [4] has as its system Streptococcus pyogenes. The test can be described thus: Antimicrobial activity against Streptococcus pyogenes ATCC 19615 after 24 hrs by agar diffusion assay. A digest of the protocol:
as §2

In test [5] the test system is Pseudomonas. As to the kind of experiment: Antimicrobial activity against Pseudomonas phaseolicola GSPB 2828 after 24 hrs by agar diffusion assay. A digest of the protocol:
as §2

Test [6] has as its system Streptococcus pyogenes. The test can be described thus: Antimicrobial activity against Streptococcus pyogenes ATCC 19615 after 24 hrs by microdilution assay. Conditions: ATCC 19615, 24 h. A digest of the protocol:
as §1

Test [7] relates to Staphylococcus aureus. The test can be described thus: Antimicrobial activity against Staphylococcus aureus ATCC 25923 after 24 hrs by agar diffusion assay. The essentials:
as §2

Test [8] concerns Pseudomonas. The test can be described thus: Antimicrobial activity against Pseudomonas phaseolicola GSPB 2828 after 24 hrs by microdilution assay. The note with it: GSPB 2828, 24 h. The essentials:
as §1

Test [9] has as its system Aspergillus fumigatus. As to the kind of experiment: Antimicrobial activity against Aspergillus fumigatus after 48 hrs by microdilution assay. The essentials:
(§3)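 Broth microdilution in Sabouraud liquid medium, run only for compounds giving zones >12 mm. Stock at 1000 µg/mL in DMF, then twofold dilutions of 500 down to 3.125 µg/mL. Wells inoculated with 10^6 CFU/mL.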

Test [10] relates to Fusarium oxysporum. As to the kind of experiment: Antimicrobial activity against Fusarium oxysporum after 48 hrs by microdilution assay. A digest of the protocol: as §3
Test [11] deals with Aspergillus fumigatus. As to the kind of experiment: Antimicrobial activity against Aspergillus fumigatus after 48 hrs by agar diffusion assay.
Test [12] relates to Fusarium oxysporum. The test can be described thus: Antimicrobial activity against Fusarium oxysporum after 48 hrs by agar diffusion assay.

Molecules are shown by their SMILES. ≈ marks a conversion by molar mass, not a printed value.

For orientation: MIC means the lowest concentration found to suppress growth. High values mean weaker potency, low ones greater potency. Consider `O=C(N[C@H](CO)[C@H](O)c1ccc([N+](=O)[O-])cc1)C(Cl)Cl` [CHLORAMPHENICOL], for which the MIC in test [1] is 3.12 µg/mL (≈ 9.67 µM); in [2], 6.25 µg/mL (≈ 19.3 µM); in test [6] it was 3.12 µg/mL (≈ 9.67 µM); in test [8] it was 6.25 µg/mL (≈ 19.3 µM). The “inhibition zone (IZ)” value in test [3] stood at 38 mm; in test [4], 44 mm; in test [5] it was 37 mm; in [7], 42 mm.

For the molecule `CCOC(=O)c1sc(Nc2ccccc2)c(C(=O)Nc2nc3ccccc3s2)c1N`, the MIC in test [1] came out at 3.12 µg/mL (≈ 7.13 µM); in [9], 12.5 µg/mL (≈ 28.5 µM); in test [10], 100 µg/mL (≈ 228 µM); in test [6], 6.25 µg/mL (≈ 14.3 µM); in test [8], 50 µg/mL (≈ 114 µM). Also, the “inhibition zone (IZ)” value in test [4] turned out to be 38 mm; in [11], 31 mm; in [5] it was 19 mm; in test [7], 43 mm; in test [12], 14 mm.

Regarding `N#C/C(C(=O)Nc1nc2ccccc2s1)=C1/SC=C(c2ccccc2)N1c1ccccc1`, the MIC in test [1] was found to be 50 µg/mL (≈ 110 µM); in [2], 50 µg/mL (≈ 110 µM); in test [9], 6.25 µg/mL (≈ 13.8 µM); in test [10], 100 µg/mL (≈ 221 µM); in [6] it was 100 µg/mL (≈ 221 µM); in test [8] it was 100 µg/mL (≈ 221 µM). In addition, the “inhibition zone (IZ)” value amounted to 19 mm in test [3]; 15 mm in test [4]; 38 mm in test [11]; 14 mm in test [5]; 19 mm in test [7]; 15 mm in test [12].

In the case of `O=C1CSC(CC(=O)Nc2nc3ccccc3s2)=N1`, the minimal inhibitory concentration (MIC) in test [1] turned out to be 25 µg/mL (≈ 85.8 µM); in test [2] it was 6.25 µg/mL (≈ 21.5 µM); in test [9], 50 µg/mL (≈ 172 µM); in test [10], 100 µg/mL (≈ 343 µM); in test [6], 25 µg/mL (≈ 85.8 µM); in test [8], 100 µg/mL (≈ 343 µM). Further, the “inhibition zone (IZ)” value was 37 mm in test [3]; 25 mm in [4]; 20 mm in test [11]; 14 mm in [5]; 26 mm in test [7]; 16 mm in [12].

As for `O=C(Nc1nc2ccccc2s1)c1c(Nc2ccccc2)n[nH]c1/N=C\c1cn(-c2ccccc2)nc1-c1ccccc1`, the MIC was 3.12 µg/mL (≈ 5.38 µM) in test [1]; 50 µg/mL (≈ 86.1 µM) in test [2]; 100 µg/mL (≈ 172 µM) in test [9]; 25 µg/mL (≈ 43.1 µM) in test [10]; 6.25 µg/mL (≈ 10.8 µM) in test [6]; 100 µg/mL (≈ 172 µM) in test [8]. The “inhibition zone (IZ)” value in test [3] was determined as 19 mm; in test [4] it was 37 mm; in [11] it was 14 mm; in [5], 15 mm; in [7], 44 mm; in test [12], 26 mm.

Consider `Nc1c(C(=O)c2ccccc2)sc(Nc2ccccc2)c1C(=O)Nc1nc2ccccc2s1`, for which the MIC in test [1] was 6.25 µg/mL (≈ 13.3 µM); in test [2], 50 µg/mL (≈ 106 µM); in test [10] it was 100 µg/mL (≈ 213 µM); in [6], 6.25 µg/mL (≈ 13.3 µM); in [8] it was 50 µg/mL (≈ 106 µM). The “inhibition zone (IZ)” value in test [3] was 20 mm; in test [4], 37 mm; in test [5] it was 19 mm; in test [7] it was 38 mm; in [12] it was 14 mm.

Regarding `Nc1[nH]nc(-c2cn(-c3ccccc3)nc2-c2ccccc2)c1C(=O)Nc1nc2ccccc2s1`, the MIC in test [1] was 12.5 µg/mL (≈ 26.2 µM); in test [2], 50 µg/mL (≈ 105 µM); in test [10], 50 µg/mL (≈ 105 µM); in [6] it was 6.25 µg/mL (≈ 13.1 µM); in [8], 100 µg/mL (≈ 209 µM). In addition, the “inhibition zone (IZ)” value came out at 20 mm in [3]; 38 mm in [4]; 14 mm in test [5]; 32 mm in test [7]; 19 mm in test [12].

As to `Nc1c(C(=O)Nc2nc3ccccc3s2)sc(=S)n1-c1ccccc1`, the MIC came to 12.5 µg/mL (≈ 32.5 µM) in [1]; 100 µg/mL (≈ 260 µM) in test [2]; 100 µg/mL (≈ 260 µM) in [9]; 12.5 µg/mL (≈ 32.5 µM) in test [10]; 100 µg/mL (≈ 260 µM) in test [6]; 50 µg/mL (≈ 130 µM) in test [8]. For the same molecule, the “inhibition zone (IZ)” value in test [3] was 16 mm; in test [4], 14 mm; in test [11], 16 mm; in test [5], 20 mm; in test [7], 32 mm; in [12] it was 31 mm.

In the case of `O=C(Nc1nc2ccccc2s1)c1c(Nc2ccccc2)nn2c(-c3cccs3)ccnc12`, the MIC was found to be 100 µg/mL (≈ 213 µM) in test [1]; 50 µg/mL (≈ 107 µM) in [2]; 25 µg/mL (≈ 53.4 µM) in test [9]; 6.25 µg/mL (≈ 13.3 µM) in test [10]; 100 µg/mL (≈ 213 µM) in [6]; 100 µg/mL (≈ 213 µM) in [8]. Further, the “inhibition zone (IZ)” value in test [3] is given as 18 mm; in test [4] it was 15 mm; in test [11], 26 mm; in test [5], 15 mm; in test [7], 14 mm; in test [12], 37 mm.

`N#C/C(C(=O)Nc1nc2ccccc2s1)=C1\SCC(=O)N1c1ccccc1`: the MIC is 100 µg/mL (≈ 255 µM) in [1]; 100 µg/mL (≈ 255 µM) in test [2]; 50 µg/mL (≈ 127 µM) in test [9]; 100 µg/mL (≈ 255 µM) in [10]; 100 µg/mL (≈ 255 µM) in test [6]; 100 µg/mL (≈ 255 µM) in [8]. Further, the “inhibition zone (IZ)” value in [3] was found to be 17 mm; in test [4], 14 mm; in test [11] it was 19 mm; in test [5] it was 15 mm; in [7], 15 mm; in test [12], 14 mm.

As to `Cc1cc(O)n2nc(Nc3ccccc3)c(C(=O)Nc3nc4ccccc4s3)c2n1`, the MIC in test [1] was determined as 25 µg/mL (≈ 60 µM); in test [2], 50 µg/mL (≈ 120 µM); in test [9], 100 µg/mL (≈ 240 µM); in test [10], 100 µg/mL (≈ 240 µM); in test [6], 6.25 µg/mL (≈ 15 µM); in test [8], 25 µg/mL (≈ 60 µM). Further, the “inhibition zone (IZ)” value in test [3] is reported as 19 mm; in [4], 37 mm; in test [11], 14 mm; in test [5], 26 mm; in [7], 25 mm; in [12], 15 mm.

For the molecule `Cc1cc(C)c2c(n1)[nH]n1c(=N)c(C(=O)Nc3nc4ccccc4s3)nnc21`, the MIC amounted to 100 µg/mL (≈ 256 µM) in test [1]; 12.5 µg/mL (≈ 32 µM) in test [2]; 50 µg/mL (≈ 128 µM) in [9]; 25 µg/mL (≈ 64 µM) in test [10]; 100 µg/mL (≈ 256 µM) in test [6]; 100 µg/mL (≈ 256 µM) in test [8]. The “inhibition zone (IZ)” value amounted to 32 mm in test [3]; 15 mm in test [4]; 19 mm in test [11]; 15 mm in test [5]; 14 mm in [7]; 26 mm in test [12].

With `CC(=O)OCC1=C(C(=O)O)N2C(=O)[C@@H](NC(=O)Cc3cccs3)[C@H]2SC1` [CEPHALOTHIN], the MIC in test [1], in [2], in test [6] and in test [8] was 6.25 µg/mL (≈ 15.8 µM) each time. For the same molecule, the “inhibition zone (IZ)” value in test [3] stood at 37 mm; in test [4] it was 37 mm; in [5] it was 38 mm; in test [7], 36 mm.

Consider `C[C@@H]1C[C@@H]([C@H](O)CC2CC(=O)NC(=O)C2)C(=O)[C@@H](C)C1` [CYCLOHEXIMIDE], for which the MIC in [9] and in test [10] was 3.12 µg/mL (≈ 11.1 µM) in each case. The “inhibition zone (IZ)” value worked out at 42 mm in [11] and 43 mm in test [12].

For `O=c1c2c(Nc3ccccc3)n[nH]c2ncn1-c1nc2ccccc2s1`, the MIC was found to be 100 µg/mL (≈ 277 µM) in test [1]; 100 µg/mL (≈ 277 µM) in test [2]; 100 µg/mL (≈ 277 µM) in test [9]; 50 µg/mL (≈ 139 µM) in test [10]; 100 µg/mL (≈ 277 µM) in test [6]; 6.25 µg/mL (≈ 17.3 µM) in test [8]. Also, the “inhibition zone (IZ)” value in [3] is on record as 15 mm; in [4], 15 mm; in [11], 15 mm; in [5], 38 mm; in [7] it was 15 mm; in test [12], 19 mm.

As for `Nc1sc2c(c1C(=O)Nc1nc3ccccc3s1)CCCC2`, the MIC was 6.25 µg/mL (≈ 19 µM) in test [1]; 100 µg/mL (≈ 304 µM) in test [2]; 50 µg/mL (≈ 152 µM) in test [9]; 100 µg/mL (≈ 304 µM) in test [10]; 6.25 µg/mL (≈ 19 µM) in test [6]; 100 µg/mL (≈ 304 µM) in test [8]. Besides, the “inhibition zone (IZ)” value is 16 mm in [3]; 38 mm in test [4]; 19 mm in [11]; 14 mm in test [5]; 38 mm in [7]; 15 mm in test [12].

(Values after ChEMBL document CHEMBL1240456, “Synthesis and antimicrobial activity of some new thiazole, thiophene and pyrazole derivatives containing benzothiazole moiety” (2010).)
